Compound activity as filed in PubChem.
In the library only some 1.8% were active in any assay of this set; here they are far more common.
NR1D1 modulator = Rev-erb alpha (human) modulation; Rev-erbα–FITC-DNA binding, fluorescence polarization, 90 min; activity, % at 10 µM; hit rate 0.79% among 370,000; AID 1259318;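 active = activity above about 14%, limit read from the data; passing the limit was not always enough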
Target sequence (P20393 whole entry, looked up): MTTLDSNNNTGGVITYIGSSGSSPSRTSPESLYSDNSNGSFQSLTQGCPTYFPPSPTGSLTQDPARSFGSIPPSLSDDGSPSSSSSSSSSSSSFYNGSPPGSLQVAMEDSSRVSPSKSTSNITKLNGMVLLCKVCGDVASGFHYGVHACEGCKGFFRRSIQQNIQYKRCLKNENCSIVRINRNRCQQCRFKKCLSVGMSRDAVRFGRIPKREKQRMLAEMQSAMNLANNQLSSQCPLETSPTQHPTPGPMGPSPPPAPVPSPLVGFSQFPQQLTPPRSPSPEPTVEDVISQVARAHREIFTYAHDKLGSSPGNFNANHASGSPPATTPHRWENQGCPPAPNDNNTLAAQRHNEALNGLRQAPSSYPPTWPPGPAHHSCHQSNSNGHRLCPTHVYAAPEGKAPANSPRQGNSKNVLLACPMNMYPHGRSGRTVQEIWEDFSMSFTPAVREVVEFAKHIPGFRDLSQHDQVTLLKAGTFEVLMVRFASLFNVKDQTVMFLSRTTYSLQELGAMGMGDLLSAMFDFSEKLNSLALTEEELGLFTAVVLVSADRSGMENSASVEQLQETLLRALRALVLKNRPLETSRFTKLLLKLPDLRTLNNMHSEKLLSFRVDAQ
GalR3 antag = human GalR3 antagonism; HEK293 GalR3-CNG cAMP membrane potential fluorescence; galR3 body fused to GalR1 C-terminus; inhibition, % at 3 µM; hit rate 0.44% among 360,000;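 active = inhibition above the screen-wide average plus 3 SD, cut at about 13% in these data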;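 also: forskolin and galanin both at EC90 stimulate the cells; cAMP rise reported by CNG channel membrane potential dye signal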
PG9 Ab binder = small molecules binding HIV-1 gp120 antibody PG9 | TR-FRET gp120-PG9 antibody binding | inhibition, % at 6.7 µM | hit rate 0.43% among 360,000; in the data active = inhibition above about 8.5%
NR2E3 ag-1 = activates human photoreceptor nuclear receptor NR2E3 | inhibition of corepressor binding, % at 4.78 µM | hit rate 0.12% among 320,000 | GST-NR2E3/biotin-RetCOR TR-FRET, 1536-well | AID 2300;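 active = percent inhibition above the cutoff of mean plus 3 SD of all tested compounds, set per screening campaign, cut at about 20% in these data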
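Material – GST-tagged NR2E3 plus biotinylated RetCOR corepressor · Quantity – NR2E3 fusion 1.35 nM · Times – 5 h incubation at 4 °C · Medium – pH 7.5 Tris-based buffer · Technique – TR-FRET, Eu(K)-anti-GST donor, streptavidin-D2 acceptor, ex 340, em 617/671 nm · Benchmarks – high control biotin, low control 0.6% DMSO · Format – 1536-well plates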
NR2E3 ag-2 = agonists of human NR2E3 nuclear receptor | inhibition of corepressor binding, % at 3.98 µM | Q9Y5X4 | CHO-S Gal4-NCOR/VP16-NR2E3 two-hybrid, luciferase | AID 602229 | hit rate 0.35% among 360,000;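 active = inhibition above the mean of all tested compounds plus 3 SD, cut at about 70% in these data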;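 also: higher means lower luciferase signal from less NR2E3 corepressor binding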
NR1D1 mod conf = Rev-erb alpha (human) modulation, hit confirmation. hit rate 61% among 3,000. AID 1259319. Rev-erb alpha FITC-DNA binding, fluorescence polarization, 90 min. activation, % at 25 µM. shares compounds with NR1D1 modulator;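 active = activation at or above a set limit, or at least 3 SD above the negative control mean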
RORg counter = RORgamma DNA-binding activity, dose-response counter-screen | shares compounds with NR1D1 modulator | purified RORgamma protein-FITC-DNA binding, fluorescence polarization | IC50, µM | hit rate 8% among 910;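 active = Compounds whose fitted half-maximal concentration for disrupting protein-DNA binding is below 10 micromolar; the record names Rev-erb in its text, so the target is in doubt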
Large screens that a line does not name were inactive (follow-up assays come after a bar, where shown).

Cc1ccc(-c2nn3c(C)nnc3s2)cc1NCc1c(F)cccc1Cl	NR1D1 modulator 23.3 | NR1D1 mod conf inactive
O=C(OCCN1CCOCC1)c1ccc(O)cc1	NR1D1 modulator 14 | NR1D1 mod conf inactive
N#Cc1ccc(-c2cccnc2)nc1SCc1ccc(Cl)cc1Cl	NR1D1 modulator 20 | NR1D1 mod conf inactive
O=C(CSc1nc2ccccc2c(=O)n1-c1ccc(F)c(Cl)c1)Nc1cccc(S(=O)(=O)N2CCOCC2)c1	NR1D1 modulator 38 | NR1D1 mod conf 19
CN(C(=O)c1ccccc1OCC(=O)Nc1ccc(Br)cc1)c1ccccc1	none (no result: GalR3 antag, PG9 Ab binder, NR2E3 ag-1, NR2E3 ag-2)
O=C(N[C@H](C(=O)N1CCC[C@H]1C(=O)NCCc1ccccc1Cl)C1CCCCC1)c1cccs1	none (no result: NR2E3 ag-1, NR2E3 ag-2)
COC(=O)[C@@H]1N=C(c2ccc(OC)cc2)O[C@]12C(=O)N(Cc1cn(Cc3ccccc3)nn1)c1cccc(Cl)c12	none (no result: GalR3 antag, PG9 Ab binder, NR2E3 ag-1, NR2E3 ag-2)
CC12CN3CC(C)(CN(C1)C3c1cc(Br)ccc1O)C2=O (stereo unspecified)	none
Oc1ccccc1-c1nc(N2CCCC2)c2ccccc2n1	NR1D1 modulator 134 | NR1D1 mod conf 69 | RORg counter 6.9
COc1cc2c(cc1OC)-c1cc3ccc4c(c3c[n+]1CC2)OCO4	NR1D1 modulator 27 | NR1D1 mod conf 45 | RORg counter inactive
O=C1CC(O)C(Cc2ccccc2)N1 (stereo unspecified)	none (no result: NR2E3 ag-1, NR2E3 ag-2)
CCN(CC)C(=O)Cc1c(OC)ccc2cc(Br)ccc12	none
O=C(NN1C(=O)/C(=C/c2ccc(O)cc2)SC1=S)c1cccc(O)c1	NR1D1 modulator 27 | NR1D1 mod conf inactive
O=C(CSc1nc2ccccc2c(=O)n1-c1ccc(F)cc1)Nc1ccc(Cl)c(S(=O)(=O)N2CCOCC2)c1	NR1D1 modulator 63 | NR1D1 mod conf 33 | RORg counter inactive
CSc1ncccc1C(=O)OCC(=O)c1ccc2c(c1)NC(=O)CO2	NR1D1 modulator 40 | NR1D1 mod conf inactive
Cc1nn(Cc2ccc(C(=O)NN)cc2)c(C)c1Cl	none
C=CCn1c(SCCN2C(=O)c3ccccc3C2=O)nc2scc(-c3ccc(F)cc3)c2c1=O	NR1D1 modulator 21.1 (no result: NR2E3 ag-1) | NR1D1 mod conf inactive
CCS(=O)(=O)Nc1ccc2c(c1)C(=O)N(C)[C@@H]1CC[C@H](CC(=O)NCCOC)O[C@H]1CO2	none (no result: GalR3 antag, PG9 Ab binder, NR2E3 ag-1, NR2E3 ag-2)
O=C(NN1C(=O)/C(=C/c2ccc(O)c([N+](=O)[O-])c2)SC1=S)c1ccccc1Cl	NR1D1 modulator 17 | NR1D1 mod conf 28
COc1ccc2sc(N(CCCN(C)C)C(=O)c3nc4ccccc4s3)nc2c1	none
Cc1cc(C)c2nc(/N=C(\N)NC(=O)c3ccccc3)nc(C)c2c1	NR1D1 modulator 56 | NR1D1 mod conf inactive
CCCOc1ccc(-c2nc(CSCC(=O)NC3CC3)c(C)o2)cc1	none (no result: GalR3 antag, PG9 Ab binder, NR2E3 ag-1, NR2E3 ag-2)
COc1ccc(-c2nc(CS(=O)CC(=O)NCc3ccco3)c(C)o2)cc1 (stereo unspecified)	none (no result: GalR3 antag)
CCOC(=O)Cn1cc(CN2C(C(=O)OC)CN(Cc3ccc(OC)cc3)CCS2(=O)=O)nn1 (stereo unspecified)	none (no result: GalR3 antag, PG9 Ab binder, NR2E3 ag-1, NR2E3 ag-2)
Cc1c(-c2ccc(F)cc2)nc(N)c(C#N)c1-c1cccs1	NR1D1 modulator 78 | NR1D1 mod conf 53 | RORg counter 3.2
C=CCNc1nc(NCc2ccc(NC(C)=O)cc2)c2sc(-c3ccccc3)cc2n1	NR1D1 modulator 65 (no result: NR2E3 ag-1) | NR1D1 mod conf 76 | RORg counter inactive
COc1ccc2cc(/C=N/NC(=O)c3ccc(CN(c4ccc(C)c(C)c4)S(C)(=O)=O)cc3)c(Cl)nc2c1	none
CC(NC(=S)NC1CCCCC1)c1ccccc1 (stereo unspecified)	none
COc1ccc(C2NC(=O)NC(C)=C2C(=O)OC2CCCC(C)C2)cc1 (stereo unspecified)	NR1D1 modulator 18 | NR1D1 mod conf inactive
CC(=O)Nc1cccc(O)c1	none
N#Cc1sc2nc(N3CCCCC3)c3c(c2c1N)CCCC3	none
CC(C)c1nc(N(C)S(C)(=O)=O)nc(-c2ccc(F)cc2)c1/C=C/[C@H](O)C[C@@H](O)CC(=O)O	none (no result: GalR3 antag, PG9 Ab binder, NR2E3 ag-1, NR2E3 ag-2)
O=C(O)CSc1nnc(-c2cccs2)n1-c1ccc(Cl)cc1	none
O=C(CCN1C(=O)/C(=C/c2ccccc2)SC1=S)Nc1ccccn1	none
O=C(O)[C@H](O)[C@@H](O)[C@H](O)[C@H](O)CO	none (no result: GalR3 antag, PG9 Ab binder, NR2E3 ag-1, NR2E3 ag-2)
CSc1ccccc1NC(=O)c1cccs1	none
CC(=O)NC(=S)Nc1ccc2oc(-c3cc(F)c(F)cc3Cl)nc2c1	NR1D1 modulator 50 | NR1D1 mod conf 32 | RORg counter inactive
COc1ccc(-c2ccc(-c3noc(-c4ccccc4F)n3)c(OC)n2)cc1	NR1D1 modulator 38 (no result: NR2E3 ag-1) | NR1D1 mod conf 39 | RORg counter inactive
Cn1nc(N)c2c(-c3ccc(Cl)cc3)c(C#N)c(N)nc21	none
C=CCOc1ccc(C2C(C(=O)c3cccs3)=C(O)C(=O)N2c2nnc(C)s2)cc1 (stereo unspecified)	NR1D1 modulator 33.5 | NR1D1 mod conf 53.9 | RORg counter inactive
CNc1oc(-c2ccc(F)cc2)nc1S(=O)(=O)c1ccccc1	NR1D1 modulator 34.4 | NR1D1 mod conf inactive
O=C(NCc1ccccc1)C(c1cccc2ccccc12)n1c(=O)c(-c2ccccc2)nc2ccccc21 (stereo unspecified)	NR1D1 modulator 24 (no result: NR2E3 ag-1, NR2E3 ag-2) | NR1D1 mod conf 46 | RORg counter inactive
Cc1cc(C)c(S(=O)(=O)NCCc2ccncc2)c(C)c1	none
O=C(NCC(c1ccccc1)c1ccccc1)[C@H](Cc1ccccc1)NC1(C(=O)NC2CCCCC2)CCC1	none (no result: GalR3 antag, PG9 Ab binder, NR2E3 ag-1, NR2E3 ag-2)
CCCCCCCCN1C(=O)[C@@H](CC(=O)NCCCN2CCCC2=O)C[C@@]2(C(=O)OC)C1=C[C@H](C(C)C)O[C@@H]2C1CC1	none (no result: GalR3 antag, PG9 Ab binder, NR2E3 ag-1, NR2E3 ag-2)
COc1ccc(NC(=O)c2oc3cc(C)c(C)cc3c2C)c(OC)c1	NR1D1 modulator 21 | NR1D1 mod conf inactive
CCCc1c(Cc2cccc(F)c2)ncn1CCc1ccccc1OC	none (no result: NR2E3 ag-1, NR2E3 ag-2)
O=C(O)CSc1nnnn1-c1ccc2c(c1)OCCO2	none
O=C(NCc1ccccc1)C(=O)NCC1COc2ccccc2O1 (stereo unspecified)	none
COC(=O)C1CN(Cc2cn(CCC3OCCO3)nn2)CCS(=O)(=O)N1Cc1ccccc1 (stereo unspecified)	none (no result: GalR3 antag, PG9 Ab binder, NR2E3 ag-1, NR2E3 ag-2)
O=S(=O)(c1ccc(F)cc1)n1c(CN2CCOCC2)nc2ccccc21	none (no result: GalR3 antag, PG9 Ab binder, NR2E3 ag-1, NR2E3 ag-2)
CCCCc1nc2sc3c(SCCN(C)C)ncnc3c2c2c1CCC2	NR1D1 modulator 31 | NR1D1 mod conf 47 | RORg counter inactive
Oc1ccccc1-c1nc(NCc2ccccc2)c2ccccc2n1	NR1D1 modulator 97 | NR1D1 mod conf 77 | RORg counter inactive
CC(=O)c1cccc(NC(=O)Cn2nc(-c3ccc(Cl)cc3)ccc2=O)c1	NR1D1 modulator 23 | NR1D1 mod conf inactive
